The source made the active and inactive calls. The calls are words filed in the database; no cut-off is given here.

In one experiment the test system is RAW264.7. In words: Anti-inflammatory activity in mouse RAW264.7 cells assessed as LPS-stimulated inhibition of nitric oxide production incubated simultaneously with LPS for 24 hrs by Griess reagent based assay. Format: functional, cell-based.
Details: not given
The gist of the method: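 RAW264.7 cells grown in RPMI 1640 with 10% heat-inactivated FBS, penicillin 100 U/mL and streptomycin 100 μg/mL; 1 × 10^5 cells/well allowed to adhere 2 h at 37 °C, 5% CO2. Cells exposed to 1 μg/mL LPS for 24 h with or without compounds across a concentration range. Indomethacin as positive control. Nitrite in supernatant measured by Griess reagent. Run in triplicate; IC50 reported.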
On the technique in general: Griess reagent forms a coloured azo dye with nitrite.
On to `C[N@@+]12CCc3c([nH]c4ccccc34)[C@](CO)(C(=O)[O-])[C@@H](CC1)/C(=C\CO)C2`, for which the inhibition entry is “inactive”.
On the same count and under the same terms, for `C/C=C1/C[N@+]2(C)CCc3c([nH]c4ccccc34)[C@H](C(=O)[O-])[C@H]1CC2` the value was “inactive”; for `CC[C@H]1C[C@@H]2C[C@@]3(C(=O)OC)c4[nH]c5ccccc5c4CCN(C2CO)[C@@H]13` (some centres not stated), “Active”.
Still for that read-out and setting: the value for `COC(=O)[C@@]12C[C@@H]3C[C@@H](C(C)O)[C@@H]1N(CC[C@]21Nc2ccccc2C1=O)C3` (some centres not stated) was “inactive”; that for `C[C@H](O)[C@@H]1C[C@H]2C[C@H]3c4[nH]c5ccccc5c4CCN(C2)[C@@H]13` was “Active”; that for `C/C=C1/C[N@+]2(C)CCc3c([nH]c4ccccc34)C(CO)(C(=O)[O-])[C@H]1CC2` (some centres not stated) was “inactive”.
The same measure, in the same setting: for `COC(=O)[C@@]12C[C@H]3C[C@H]([C@H](C)O)[C@@H]1N(Cc1c2n(C=O)c2ccccc12)C3` the value was “inactive”; for `COC(=O)[C@@]12C[C@H]3C[C@H](C(C)=O)[C@@H]1N(CCc1c2[nH]c2ccccc12)C3`, “Active”.
Take `CC[C@H]1C[C@@H]2C[C@@]3(C(=O)OC)c4[nH]c5ccccc5c4CCN(C2CC(C)=O)[C@@H]13` (some centres not stated): the inhibition entry is “Active”.
On the same count and under the same terms, for `COC(=O)[C@]12C[C@@H]3CN(CCc4c1[nH]c1ccccc41)[C@H]2[C@@H]([C@H](C)O)C3O` (some centres not stated) the value was “Active”; for `COC(=O)[C@@]12C[C@H]3C[C@H]([C@H](C)O)[C@@H]1N(CCc1c2[nH]c2ccccc12)C3CC(C)=O` (some centres not stated), “Active”; for `C/C=C1/C[N@+]2(C)CCc3c([nH]c4ccccc34)[C@@H](C(=O)[O-])[C@H]1CC2`, “inactive”.

Still in this experiment, the particulars now being: RAW264.7, 24 h.
The IC50 is the concentration at which inhibition is half-maximal. Turning to `CC[C@H]1C[C@@H]2CN3CCc4c([nH]c5ccccc45)[C@](C(=O)OC)(C2)[C@H]13` [CORONARIDINE], the concentration for half-maximal inhibition (IC50) was found to be 25.5 µM.
Same read-out and setting: the value for `CC[C@@]1(O)CC2[C@H]3C(C(=O)OC)=C4Nc5ccccc5C45CCN([C@H]25)[C@H]31` (some centres not stated) was 41.5 µM.
On the same count and under the same terms, the value for `COc1ccc2c(c1)c(CC(=O)O)c(C)n2C(=O)c1ccc(Cl)cc1` [INDOMETHACIN] was 42.6 µM.

Test system in another experiment: not listed separately
The experiment in a line: Cytotoxicity against human 786-O cells by MTT assay. The note with it: 786-0. Format: functional, cell-based. A general note: Tetrazolium dyes change colour on reduction, which living cells bring about.
Take `COC(=O)[C@@]12C[C@H]3C[C@H](C(C)=O)[C@@H]1N(CCc1c2[nH]c2ccccc12)C3`: the 50% inhibitory concentration (IC50) is 27.3 µM.

A further experiment relates to HL-60. In words: Cytotoxicity against human HL60 cells by MTT assay. Format: functional, cell-based.
Details: not given
As to `COC(=O)[C@@]12C[C@H]3C[C@H](C(C)=O)[C@@H]1N(CCc1c2[nH]c2ccccc12)C3`, half-maximal inhibition (IC50) required 48.5 µM.

Values taken from ChEMBL document CHEMBL3580548, “Ervatamines A-I, Anti-inflammatory Monoterpenoid Indole Alkaloids with Diverse Skeletons from Ervatamia hainanensis” (J Nat Prod, 2015).
